The source of these data is ChEMBL document CHEMBL4765395, “Design, diversity-oriented synthesis and biological evaluation of novel heterocycle derivatives as non-nucleoside HBV capsid protein inhibitors” (Eur J Med Chem, 2020).

Data set [1] concerns Hepatitis B virus. Description: Binding affinity to recombinant HBV capsid protein assessed as response value at 25 uM by surface plasmon resonance analysis (reference value: 14.56). A digest of the protocol:
(§1)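 Recombinant HBV capsid protein purified and amine-coupled to a CM5 sensor chip. Six doses of test compound run with running buffer containing 5% DMSO, plus eight solvent-calibration solutions and 50% DMSO solution. Samples centrifuged 15 min before loading. PBS and NaAc-HAc buffers used. Binding read as SPR response.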

Data set [2] can be described thus: Selectivity index, ratio of CC50 for human HepG2.2.15 cells to IC50 for antiviral activity against HBV infected in human HepG2.2.15 cells assessed as reduction in HBsAg secretion. Type of data set: toxicity, cell-based. As to conditions: read-out: Ratio CC50/IC50.
For data set [3], the system named is HepG2 2.2.15. Nature of the data set: Cytotoxicity against human HepG2.2.15 cells assessed as reduction in cell viability at 100 uM incubated for 4 days prior to compound washout followed by compound addition and measured after 4 days by CCK8 assay relative to control. Format: cell-based. Particulars: hepg2 2.2.15, 192 h, time 8 day. The method in brief: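 Three wells of 4000 HepG2.2.15 cells per well received a single 100 µM concentration for 8 days, with medium replaced on day 4. CCK-8 (10%) was added 0.5 h before the end, and OD was read at 450 and 630 nm. Percent cell death was calculated against untreated cells.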

Data set [4] can be described thus: Selectivity index, ratio of CC50 for human HepG2.2.15 cells to IC50 for antiviral activity against HBV infected in human HepG2.2.15 cells assessed as reduction in intracellular viral DNA level. As to conditions: read-out: Ratio CC50/IC50. Format: toxicity, cell-based.
The subject of data set [5] is Hepatitis B virus. Description: (§2) Binding affinity to recombinant HBV capsid protein by surface plasmon resonance analysis. A digest of the protocol:
as §1

A short description of data set [6]: as §2. More on the design: species or system Hepatitis B virus. A digest of the protocol:
as §1

Data set [7] in a line: Selectivity index, ratio of CC50 for human HepG2.2.15 cells to IC50 for antiviral activity against HBV infected in human HepG2.2.15 cells assessed as reduction in HBeAg secretion. As to conditions: read-out: Ratio CC50/IC50. Format: toxicity, cell-based.
Data set [8] has as its system Hepatitis B virus. Description: Antiviral activity against HBV infected in human HepG2.2.15 cells assessed as […] at 100 uM incubated for 4 days prior to compound washout followed by compound addition and measured after 4 days by fluorogenic probe based RT-qPCR analysis relative to control. Type of data set: functional. As to conditions: for inhibition at 100 µM: HepG2.2.15, 192 h, time 8 day.

In data set [9] the test system is Hepatitis B virus. Description: Antiviral activity against HBV infected in human HepG2.2.15 cells assessed as reduction in intracellular viral DNA level incubated for 8 days by fluorogenic probe based RT-qPCR analysis. As to conditions: HepG2.2.15, 192 h.
For data set [10], the system named is Hepatitis B virus. Description: Binding affinity to recombinant HBV capsid protein assessed as response value at 100 uM by surface plasmon resonance analysis (reference value: 14.56). A digest of the protocol:
as §1
On the technique in general: SPR reads the build-up and loss of mass on a sensor chip optically.

Data set [11] relates to Hepatitis B virus. Nature of the data set: Binding affinity to recombinant HBV capsid protein assessed as response value at 50 uM by surface plasmon resonance analysis (reference value: 14.56). A digest of the protocol: as §1
Data set [12] deals with Hepatitis B virus. Nature of the data set: Antiviral activity against HBV infected in human HepG2.2.15 cells assessed as reduction in HBeAg secretion incubated for 4 days prior to compound washout followed by compound addition and measured after 4 days by ELISA. Format: functional, organism-based. The method in brief:
(§3)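 Five doses (100, 20, 4, 0.8, 0.16 µM) were added in triplicate to HepG2.2.15 cultures for 8 days, with fresh medium on day 4 and untreated controls. Day-8 supernatants were assayed for HBsAg and HBeAg by ELISA kit with absorbance read-out. IC50 is the concentration giving 50% inhibition of antigen secretion.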
In general terms: In an ELISA, binding on a coated surface is turned into a signal by an enzyme label.

Data set [13] can be described thus: Cytotoxicity against human HepG2.2.15 cells assessed as reduction in cell viability incubated for 4 days prior to compound washout followed by compound addition and measured after 4 days by […]. Format: cell-based, HepG2 2.2.15. As to conditions: time 8 day. (Formazan colour is commonly taken as a measure of viable cells.)
Data set [14] can be described thus: Cytotoxicity against human HepG2.2.15 cells assessed as reduction in cell viability incubated for 4 days prior to compound washout followed by compound addition and measured after 4 days by CCK8 assay. Type of data set: cell-based, HepG2 2.2.15. As to conditions: time 8 day. A digest of the protocol: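 Cytotoxicity in HepG2.2.15 cells was measured with five doses (100, 20, 4, 0.8, 0.16 µM) over 8 days, with medium changed on day 4. CCK-8 (10%) was added 0.5 h before the end, OD was read at 450/630 nm, and CC50 is the concentration killing 50% of cells against untreated controls.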

The test system of data set [15] is Hepatitis B virus. Nature of the data set: Antiviral activity against HBV infected in human HepG2.2.15 cells assessed as […] incubated for 4 days prior to compound washout followed by compound addition and measured after 4 days by fluorogenic probe based RT-qPCR analysis. Type of data set: functional, organism-based.
In data set [16] the test system is Hepatitis B virus. Description: Binding affinity to recombinant HBV capsid protein assessed as response value at 12.5 uM by surface plasmon resonance analysis (reference value: 14.56). A digest of the protocol:
as §1

For data set [17], the system named is Hepatitis B virus. Description: Binding affinity to recombinant HBV capsid protein assessed as response value at 6.25 uM by surface plasmon resonance analysis (reference value: 14.56). A digest of the protocol: as §1
Data set [18] has as its system Hepatitis B virus. Nature of the data set: Antiviral activity against HBV infected in human HepG2.2.15 cells assessed as reduction in HBsAg secretion incubated for 4 days prior to compound washout followed by compound addition and measured after 4 days by ELISA. Format: functional, organism-based. A digest of the protocol: as §3
For data set [19], the system named is Hepatitis B virus. Nature of the data set: Antiviral activity against HBV infected in human HepG2.2.15 cells assessed as reduction in intracellular viral DNA level at 50 uM incubated for 4 days prior to compound washout followed by compound addition and measured after 4 days by fluorogenic probe based RT-qPCR analysis relative to control. Format: functional. As to conditions: for inhibition at 50 µM: HepG2.2.15, 192 h, time 8 day.

Data set [20] concerns HepG2 2.2.15. Nature of the data set: Cytotoxicity against human HepG2.2.15 cells assessed as reduction in cell viability at 50 uM incubated for 4 days prior to compound washout followed by compound addition and measured after 4 days by CCK8 assay relative to control. Format: cell-based. As to conditions: hepg2 2.2.15, 192 h, time 8 day.
For data set [21], the system named is HepG2 2.2.15. Nature of the data set: Cytotoxicity against human HepG2.2.15 cells assessed as reduction in cell viability at 20 uM incubated for 4 days prior to compound washout followed by compound addition and measured after 4 days by CCK8 assay relative to control. Type of data set: cell-based. As to conditions: hepg2 2.2.15, 192 h, time 8 day.
Data set [22] concerns Hepatitis B virus. Description: Antiviral activity against HBV infected in human HepG2.2.15 cells assessed as reduction in intracellular viral DNA level at 20 uM incubated for 4 days prior to compound washout followed by compound addition and measured after 4 days by fluorogenic probe based RT-qPCR analysis relative to control. Format: functional. Particulars: time 8.0 day.

Structures are written as SMILES. Calls of active or inactive are those of the source. The rule behind the calls is not given here.

As to `CC(C)Cc1sc(-c2nccs2)nc1C(=O)NCc1ccc(F)cc1`, the Activity with Hepatitis B virus [1] is 38.4 RU; in the data set with HepG2 2.2.15 [3], 98.8%; in the data set on Hepatitis B virus [5], “Dose-dependent effect”; in the data set with Hepatitis B virus [10] it was 63.5 RU; with Hepatitis B virus [11], 41.4 RU; with Hepatitis B virus [16], 23.9 RU. Also, the Activity in the data set on Hepatitis B virus [17] was 17.7 RU. The selectivity ratio in data set [2] turned out to be 1.9; in data set [4], 25.7; in data set [7], 1.9. For the same molecule, the dissociation constant (Kd) in data set [6] was determined as 50.6 µM. In addition, the inhibition at 100 µM in the data set with Hepatitis B virus [8] worked out at 97.3%. Besides, the IC50 in the data set on Hepatitis B virus [9] came out at 1.33 µM; with Hepatitis B virus [12], 31.7 µM; with Hepatitis B virus [15] it was 2.3 µM; in the data set with Hepatitis B virus [18] it was 31.7 µM. Besides, the CC50 at 192 h in data set [13] came out at 50.4 µM; in data set [14], 59.2 µM.

For `CCNc1nn(-c2cccc(F)c2)cc1C(=O)OCC`, in the data set on HepG2 2.2.15 [3], the Activity worked out at 10.9%. Further, the inhibition at 100 µM in the data set on Hepatitis B virus [8] turned out to be 39.9%.

On to `O=C(NCc1ccc(F)cc1)c1ccc(-c2ccccc2)nc1-c1ccccc1`, for which the inhibition entry in the data set with Hepatitis B virus [19] (time 8.0 day) is “inactive”. The Activity in the data set on HepG2 2.2.15 [20] was found to be 4.4%.

In the case of `CC(C)Cc1nc(NS(=O)(=O)c2ccc(F)cc2)sc1C(=O)NCc1ccc(F)cc1`, the Activity in the data set with HepG2 2.2.15 [21] amounted to 17.5%. Further, the inhibition result with Hepatitis B virus [22] was “inactive”.

Turning to `Nc1ccn([C@@H]2CS[C@H](CO)O2)c(=O)n1` [LAMIVUDINE], the Activity in the data set with HepG2 2.2.15 [3] worked out at 12.7%. Besides, the selectivity ratio in data set [4] was greater than 167. For the same molecule, the inhibition at 100 µM in the data set with Hepatitis B virus [8] came to 87.9%. Moreover, the IC50 was greater than 100 µM in the data set with Hepatitis B virus [12], 0.6 µM with Hepatitis B virus [15] and greater than 100 µM with Hepatitis B virus [18]. Further, the CC50 at 192 h in [14] is greater than 100 µM.

Turning to `CC(C)Cc1nc(-c2ccsc2)sc1C(=O)NCc1ccc(F)cc1`, the Activity with HepG2 2.2.15 [21] stood at 6.7%. In the data set with Hepatitis B virus [22], the inhibition entry was “inactive”.

With `CCOC(=O)c1cnc(-c2ccccc2)nc1CC(C)C`, the inhibition at 50 µM in the data set with Hepatitis B virus [19] was 37.3%. For the same molecule, the Activity result in the data set on HepG2 2.2.15 [20] was “Non-Toxic”.

`O=C(NC1CC1)c1cn(-c2cccc(F)c2)nc1NCc1ccccc1`: in the data set on HepG2 2.2.15 [3], the Activity stood at 40.8%. Further, the inhibition at 100 µM in the data set on Hepatitis B virus [8] worked out at 38.8%.

As to `Cc1ccc(-c2nc(CC(C)C)c(C(=O)NCc3ccc(F)cc3)s2)s1`, in the data set on HepG2 2.2.15 [21], the Activity entry is “Non-Toxic”. Moreover, the inhibition result in the data set with Hepatitis B virus [22] is “inactive”.

As to `CC(C)Cc1nc(-c2cccc(F)c2)ncc1C(=O)NCc1ccc(F)cc1`, the inhibition at 50 µM in the data set with Hepatitis B virus [19] stood at 35.6%. In the data set on HepG2 2.2.15 [20], the Activity entry was “Non-Toxic”.

As for `CCOC(=O)c1cnc(-c2cccc(F)c2)nc1CC(C)C`, the inhibition at 50 µM with Hepatitis B virus [19] is 46.3%. In addition, the Activity entry with HepG2 2.2.15 [20] is given as “Non-Toxic”.

In the case of `CCOC(=O)c1cn(-c2nccs2)nc1NCc1ccccc1`, in the data set on HepG2 2.2.15 [3], the Activity turned out to be 30.4%. The inhibition entry in the data set on Hepatitis B virus [8] (time 8.0 day) was “inactive”.

Regarding `CC(C)Cc1sc(-c2nccs2)nc1C(=O)NCc1ccc(F)cc1F`, the selectivity ratio in data set [2] is 2.2; in data set [4], 16.8; in data set [7] it was 1.5. Also, the Activity in the data set with HepG2 2.2.15 [3] is 24.9%. Also, the inhibition at 100 µM in the data set with Hepatitis B virus [8] was 83.8%. Moreover, the IC50 with Hepatitis B virus [12] amounted to 30.1 µM; in the data set with Hepatitis B virus [15], 2.7 µM; in the data set with Hepatitis B virus [18], 21 µM. The CC50 at 192 h in data set [14] was determined as 45.4 µM.

As usually defined, the Kd is the equilibrium constant for the complex coming apart. As a reminder, the inhibition is the change of the read-out against control, counted positive when it falls. By IC50 is commonly meant the concentration needed to halve the response being measured. What is called CC50 is the concentration at which the toxic effect on the cells reaches its halfway point.
